The values below come from ChEMBL document CHEMBL4229449, “Synthesis and antimicrobial studies of hydrazone derivatives of 4-[3-(2,4-difluorophenyl)-4-formyl-1H-pyrazol-1-yl]benzoic acid and 4-[3-(3,4-difluorophenyl)-4-formyl-1H-pyrazol-1-yl]benzoic acid” (Bioorg Med Chem Lett, 2018).

SMILES strings stand for the structures. Converted amounts (≈) assume the structure as drawn. The source made the active and inactive calls. The calls are words filed in the database; no cut-off is given here.

Data set [1] deals with Staphylococcus aureus. As to the kind of experiment: Antimicrobial activity against methicillin-resistant Staphylococcus aureus by broth microdilution method. It counts as functional. In general terms: In broth dilution the organism is exposed to a series of concentrations in liquid medium.
The test system of data set [2] is Panel NCI-60 (60 carcinoma cell lines). As to the kind of experiment: Cytotoxicity against human NCI60 cells assessed as reduction in cell viability at 10 uM after 24 hrs by resazurin dye based method. (Resazurin is reduced to fluorescent resorufin, in cell work by metabolically active cells.)
Data set [3] deals with HEK293. In words: Cytotoxicity against human HEK293 cells assessed as reduction in cell viability at 50 ug/ml after 24 hrs by resazurin dye based method. As to conditions: hek293, 24 h. In short, it runs like this: (§1)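 HEK-293 human embryonic kidney cells were exposed to test compounds at 25 and 50 μg/mL and incubated for 24 h. Growth inhibition was read by resazurin assay and expressed as percent cell viability.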

The next data set deals with Klebsiella aerogenes. As to the kind of experiment: Antimicrobial activity against Enterobacter aerogenes by broth microdilution method. It counts as functional, organism-based.
A further data set relates to Acinetobacter baumannii. In words: Antimicrobial activity against Acinetobacter baumannii by broth microdilution method. It counts as functional.
The subject of the next data set is Pseudomonas aeruginosa. As to the kind of experiment: Antimicrobial activity against Pseudomonas aeruginosa by broth microdilution method. It counts as functional, organism-based.
The test system of data set [4] is Staphylococcus aureus. As to the kind of experiment: Growth inhibition of methicillin-resistant Staphylococcus aureus LAC after 20 to 24 hrs by resazurin dye based method. It counts as functional.
The test system of data set [5] is Staphylococcus aureus. In words: Growth inhibition of methicillin-sensitive Staphylococcus aureus UAMS-1 after 20 to 24 hrs by resazurin dye based method. Format: functional.
For data set [6], the system named is HEK293. In words: Cytotoxicity against human HEK293 cells assessed as reduction in cell viability at 25 to 50 ug/ml after 24 hrs by resazurin dye based method. As to conditions: hek293, 24 h. A digest of the protocol:
as §1

For data set [7], the system named is Staphylococcus aureus. As to the kind of experiment: Antimicrobial activity against Staphylococcus aureus by broth microdilution method. It counts as functional.
The next data set has as its system Bacillus subtilis. As to the kind of experiment: Antimicrobial activity against Bacillus subtilis by broth microdilution method. Format: functional.

As usually defined, the MIC is the least concentration at which growth counts as inhibited.

Regarding `O=C(O)c1ccc(-n2cc(/C=N/Nc3ccc(Cl)cc3Cl)c(-c3ccc(F)cc3F)n2)cc1`, the MIC was 0.78 µg/mL (≈ 1.6 µM) with Staphylococcus aureus [1]; 12.5 µg/mL (≈ 25.7 µM) with Acinetobacter baumannii; 12.5 µg/mL (≈ 25.7 µM) against Staphylococcus aureus [4]; 25 µg/mL (≈ 51.3 µM) with Staphylococcus aureus [5]; 3.12 µg/mL (≈ 6.41 µM) against Staphylococcus aureus [7]; 0.78 µg/mL (≈ 1.6 µM) with Bacillus subtilis. For the same compound, the Activity entry in [2] is given as “Non-Toxic”; in the data set with HEK293 [3], more than 80%; in the data set with HEK293 [6], “Non-Toxic”. Further, the MIC entry in the data set with Klebsiella aerogenes and in the data set with Pseudomonas aeruginosa was “inactive” each time.

Turning to `O=C(O)c1ccc(-n2cc(/C=N/Nc3ccc(Br)cc3)c(-c3ccc(F)c(F)c3)n2)cc1`, the MIC was found to be 1.56 µg/mL (≈ 3.14 µM) against Staphylococcus aureus [1]; 0.78 µg/mL (≈ 1.57 µM) with Acinetobacter baumannii; 12.5 µg/mL (≈ 25.1 µM) in the data set with Staphylococcus aureus [4]; 12.5 µg/mL (≈ 25.1 µM) against Staphylococcus aureus [5]; 3.12 µg/mL (≈ 6.27 µM) against Staphylococcus aureus [7]; 1.56 µg/mL (≈ 3.14 µM) in the data set with Bacillus subtilis. In addition, the Activity result is listed as “Non-Toxic” in data set [2], more than 80% in the data set with HEK293 [3] and “Non-Toxic” in the data set on HEK293 [6]. The MIC result in the data set on Klebsiella aerogenes and with Pseudomonas aeruginosa was “inactive” in each case.

`O=C(O)c1ccc(-n2cc(/C=N/Nc3ccc(Cl)cc3Cl)c(-c3ccc(F)c(F)c3)n2)cc1`: the MIC with Staphylococcus aureus [1] came to 1.56 µg/mL (≈ 3.2 µM); with Acinetobacter baumannii it was 3.12 µg/mL (≈ 6.41 µM); against Staphylococcus aureus [4], 6.25 µg/mL (≈ 12.8 µM); against Staphylococcus aureus [5], 6.25 µg/mL (≈ 12.8 µM); in the data set with Staphylococcus aureus [7] it was 1.56 µg/mL (≈ 3.2 µM); against Bacillus subtilis, 0.78 µg/mL (≈ 1.6 µM). Besides, the MIC result in the data set with Klebsiella aerogenes and in the data set with Pseudomonas aeruginosa was “inactive” throughout.

In the case of `O=C(O)c1ccc(-n2cc(/C=N/Nc3ccc(C(F)(F)F)cc3)c(-c3ccc(F)c(F)c3)n2)cc1`, the MIC against Staphylococcus aureus [1] stood at 0.78 µg/mL (≈ 1.6 µM); in the data set with Acinetobacter baumannii, 3.12 µg/mL (≈ 6.41 µM); against Staphylococcus aureus [4] it was 3.12 µg/mL (≈ 6.41 µM); in the data set on Staphylococcus aureus [5] it was 6.25 µg/mL (≈ 12.8 µM); in the data set with Staphylococcus aureus [7], 0.78 µg/mL (≈ 1.6 µM); against Bacillus subtilis it was 0.78 µg/mL (≈ 1.6 µM). Moreover, the Activity entry in data set [2] was “Non-Toxic”; with HEK293 [3] it was more than 80%; in the data set with HEK293 [6] it was “Non-Toxic”. Moreover, the MIC entry in the data set on Klebsiella aerogenes and with Pseudomonas aeruginosa was “inactive” each time.

On to `O=C(O)c1ccc(-n2cc(/C=N/Nc3ccc(Br)cc3)c(-c3ccc(F)cc3F)n2)cc1`, for which the MIC against Staphylococcus aureus [1] amounted to 12.5 µg/mL (≈ 25.1 µM); against Acinetobacter baumannii it was 1.56 µg/mL (≈ 3.14 µM); in the data set with Staphylococcus aureus [4], 25 µg/mL (≈ 50.3 µM); against Staphylococcus aureus [5] it was 25 µg/mL (≈ 50.3 µM); against Staphylococcus aureus [7] it was 12.5 µg/mL (≈ 25.1 µM); against Bacillus subtilis, 12.5 µg/mL (≈ 25.1 µM). Moreover, the Activity result in data set [2] is “Non-Toxic”; in the data set with HEK293 [3], more than 80%; with HEK293 [6] it was “Non-Toxic”. Moreover, the MIC result in the data set on Klebsiella aerogenes and in the data set with Pseudomonas aeruginosa was “inactive” throughout.
